Assay results reported in paper PMC12484386 (Journal of Clinical Pharmacology, 2025).

Experiments:
[1] = cited from earlier work
[2] = single oral 5 mg radiolabeled fruquintinib, healthy volunteers; cited from earlier work
[3] = Plasma protein binding in human plasma at 1-10 µM; type: in vitro ADME
[4] = Safety and tolerability, hepatic impairment study; type: in vivo, human
[5] = cited from earlier work; remark: listed apart in the source
Renal impairment study = type: in vivo, human
Method in brief: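 Renal function by Cockcroft-Gault. Parent and M11 plasma predose to 240 h by LC-MS/MS (1.00-750 ng/mL); unbound fraction by equilibrium dialysis at 4 h. Ln-parameters by one-way ANOVA; GMR with 90% CI.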

Hepatic impairment study = type: in vivo, human
Method in brief: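 Open-label single oral dose after ≥10 h overnight fast, held to 2 h postdose: Child-Pugh B (n=8) 2 mg; matched normal hepatic function (n=8) 5 mg. Parent and M11 plasma sampled predose to 240 h by validated LC-MS/MS (1.00-750 ng/mL). Data dose-normalized to 5 mg. Ln-transformed parameters by one-way ANOVA, cohort fixed; GMR and 90% CI back-transformed; unbound parameters analysed likewise.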

[6] = Safety and tolerability, renal impairment study; type: in vivo, human
AAG = assay: Separate in vitro equilibrium dialysis study, binding to AAG; type: in vitro ADME; conditions: AAG (alpha-1-acid glycoprotein)
plasma protein = conditions: cited from earlier work
[7] = cited from earlier work; remark: listed apart in the source
HSA = HSA (Homo sapiens, UniProt P02768); assay: Separate in vitro equilibrium dialysis study, binding to HSA; type: in vitro ADME; conditions: HSA (human serum albumin)
[8] = moderate renal impairment vs normal renal function
[9] = severe renal impairment compared with normal renal function
[10] = severe renal impairment vs normal renal function
[11] = moderate hepatic impairment vs normal hepatic function

HSA, sequence (P02768 25-609): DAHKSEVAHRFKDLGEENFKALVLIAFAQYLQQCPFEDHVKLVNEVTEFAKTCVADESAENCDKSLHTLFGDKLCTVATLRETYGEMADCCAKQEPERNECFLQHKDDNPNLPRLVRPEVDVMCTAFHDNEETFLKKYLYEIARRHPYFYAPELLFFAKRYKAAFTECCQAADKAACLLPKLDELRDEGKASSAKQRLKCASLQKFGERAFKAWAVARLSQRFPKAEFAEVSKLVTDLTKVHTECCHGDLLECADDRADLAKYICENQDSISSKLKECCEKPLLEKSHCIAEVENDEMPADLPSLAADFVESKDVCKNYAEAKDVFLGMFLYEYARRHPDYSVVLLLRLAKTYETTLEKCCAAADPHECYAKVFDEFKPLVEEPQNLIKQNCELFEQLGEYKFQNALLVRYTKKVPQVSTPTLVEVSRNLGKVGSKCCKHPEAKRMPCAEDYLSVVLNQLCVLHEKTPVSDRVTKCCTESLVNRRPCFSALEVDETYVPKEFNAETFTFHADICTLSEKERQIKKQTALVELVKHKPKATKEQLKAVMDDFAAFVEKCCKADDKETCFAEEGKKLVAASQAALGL

CNC(=O)c1c(C)oc2cc(Oc3ncnc4cc(OC)c(OC)cc34)ccc12 [fruquintinib]
elimination half-life (t1/2) [1]: approximately 42 h
weight-normalized apparent clearance [1]: approximately 0.17 mL/min/kg
time to steady-state concentrations ([1]; consecutive QD dosing): 14 days
median time to maximum plasma concentration (Tmax) ([1]; oral administration, patients with cancer): approximately 2 h
accumulation at steady-state ([1]; relative to a single dose, QD dosing): approximately 4 fold
dose recovered in feces [2]: 30%
dose recovered in urine [2]: approximately 60%
dose recovered unchanged in feces [2]: 5%
dose recovered unchanged in urine [2]: 0.5%
fraction unbound at 1 µM [3]: 0.046
fraction unbound at 3 µM [3]: 0.047
fraction unbound at 10 µM [3]: 0.047
participants with treatment emergent adverse events (TEAEs) ([4]; 4 of the 16 participants, all TEAEs in moderate hepatic impairment): 25.0%
tolerability ([4]; both studies, single dose 2 or 5 mg): generally well tolerated
participants with treatment-related TEAEs ([4]; hepatic impairment study, three of 16 participants): 18.8%
participants with dizziness ([4]; moderate hepatic impairment, one of 8, grade 1, nonserious, related): 12.5%
participants with urinary tract infection ([4]; moderate hepatic impairment, one of 8, grade 2, nonserious, not related): 12.5%
change in fruquintinib exposure ([5]; co-administration with itraconazole, a strong CYP3A inhibitor): did not result in clinically meaningful change
reduction of fruquintinib exposure ([5]; concurrent use of rifampin, a strong metabolic enzyme inducer): approximately 65%
CL/F, mean (SD) (Renal impairment study; moderate renal impairment (CrCl 30-59 mL/min), N = 8, single oral 5 mg): 14.2 mL/min
difference across Cmax, AUC0-t, and AUC0-inf (Renal impairment study; moderate renal impairment compared with normal renal function): less than 8%
LS GMR DN AUC0-inf [90% CI] (Renal impairment study; [8]): 1.07
LS GMR DN AUC0-t [90% CI] (Renal impairment study; [8]): 1.06
LS GMR DN Cmax [90% CI] (Renal impairment study; [8]): 0.95
CL/F, mean (SD) (Renal impairment study; normal renal function, N = 8, single oral 5 mg): 15.0 mL/min
CL/F, mean (SD) (Renal impairment study; severe renal impairment (CrCl 15-29 mL/min), N = 8, single oral 2 mg): 15.0 mL/min
difference in AUCs (Renal impairment study; [9]): less than 3%
dose-normalized Cmax lower (Renal impairment study; [9]): approximately 11%
LS GMR DN AUC0-inf [90% CI] (Renal impairment study; [10]): 1.01
LS GMR DN AUC0-t [90% CI] (Renal impairment study; [10]): 0.97
LS GMR DN Cmax [90% CI] (Renal impairment study; [10]): 0.89
CL/F, mean (SD) (Hepatic impairment study; moderate hepatic impairment (Child-Pugh B), N = 8, single oral 2 mg): 17.4 mL/min
difference in dose-normalized Cmax (Hepatic impairment study; moderate hepatic impairment compared with normal hepatic function): less than 5%
AUCs lower (Hepatic impairment study; moderate hepatic impairment compared with normal hepatic function, dose normalized): approximately 10%
LS GMR DN AUC0-inf [90% CI] (Hepatic impairment study; [11]): 0.91
LS GMR DN AUC0-t [90% CI] (Hepatic impairment study; [11]): 0.89
LS GMR DN Cmax [90% CI] (Hepatic impairment study; [11]): 1.04
CL/F, mean (SD) (Hepatic impairment study; normal hepatic function, N = 8, single oral 5 mg): 15.3 mL/min
participants with TEAEs ([6]; 3 of the 24 participants): 12.5%
participants with headache ([6]; moderate renal impairment, one of eight, grade 1, nonserious, not related): 12.5%
participants with hypoglycemia ([6]; moderate renal impairment, one of eight, grade 3, nonserious, not related): 12.5%
participants with eye pruritis and periorbital edema ([6]; normal renal function, one of eight, grade 1, nonserious, not related): 12.5%
fraction unbound at 0.1 µM (AAG): 0.356
fraction unbound at 1 µM (AAG): 0.358
fraction unbound at 10 µM (AAG): 0.413
protein binding in human plasma (plasma protein): approximately 95%
inter-individual variability in apparent oral clearance [7]: 26%
impact of mild to moderate renal impairment and mild hepatic impairment on PK ([7]; population PK analysis): no clinically meaningful impact
fraction unbound at 0.1 µM (HSA): 0.0565
fraction unbound at 1 µM (HSA): 0.0635
fraction unbound at 10 µM (HSA): 0.0627
